Measured values taken from ChEMBL document CHEMBL1125672, “2-acetylpyridine thiosemicarbazones. 13. Derivatives with antifilarial activity” (1991).

Legend:
Onchocerca gutturosa [1] = assay: Mean motility score for treated Onchocerca gutturosa involving LLCMK2 feeder cells at a concentration of 3.05*10e-9 M at 96 h; format: functional
Outline: (§1)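 Single male O. gutturosa worms (obtained following abattoir slaughter) per well in Eagle's MEM with 10% heat-inactivated fetal calf serum, penicillin, streptomycin, amphotericin B and bicarbonate, over LLCMK2 feeder cells, 5% CO2 in air. Drug dissolved in DMSO; controls received matched DMSO ≤0.016%. Motility scored 0 (immotile) to 10 (maximum control activity) every 30 min to 4.5 h, then days 1, 2, 3, 4, 7.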

Onchocerca volvulus [2] = assay: Mean motility score for treated Onchocerca volvulus excluding LLCMK2 feeder cells at a concentration of 5*10e-5 M at 72 h
Onchocerca volvulus [3] = assay: Mean motility score for treated Onchocerca volvulus excluding LLCMK2 feeder cells at a concentration of 5*10e-5 M at 1.5 h
Onchocerca volvulus [4] = assay: Mean motility score for treated Onchocerca volvulus excluding LLCMK2 feeder cells at a concentration of 5*10e-5 M at 24 h
Onchocerca volvulus [5] = assay: Mean motility score for treated Onchocerca volvulus excluding LLCMK2 feeder cells at a concentration of 3.1*10e-6 M at 24 h
Onchocerca gutturosa [6] = assay: Mean motility score for treated Onchocerca gutturosa involving LLCMK2 feeder cells at a concentration of 3.05*10e-9 M at 24 h; format: functional; outline: as §1
Onchocerca volvulus [7] = assay: Mean motility score for treated Onchocerca volvulus excluding LLCMK2 feeder cells at a concentration of 3.1*10e-6 M at 2 h
Onchocerca gutturosa [8] = assay: Mean motility score for treated Onchocerca gutturosa involving LLCMK2 feeder cells at a concentration of 3.05*10e-9 M at 4 h; format: functional; outline: as §1
Onchocerca gutturosa [9] = assay: Mean motility score for treated Onchocerca gutturosa involving LLCMK2 feeder cells at a concentration of 5*10e-5 M at 96 h; format: functional
Outline: (§2)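 Single male O. gutturosa worms per well in Eagle's MEM with 10% heat-inactivated fetal calf serum, antibiotics and bicarbonate, over LLCMK2 feeder cells, 5% CO2 in air. Test chemical dissolved in DMSO and diluted into medium; control wells got matched DMSO not exceeding 0.016%. Motility scored 0 (immotile) to 10 (maximum control motility) every 30 min for 4.5 h, then at 1, 2, 3, 4 and 7 days.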

Onchocerca gutturosa [10] = assay: Mean motility score for treated Onchocerca gutturosa involving LLCMK2 feeder cells at a concentration of 3.05*10e-9 M at 3 h; format: functional; outline: as §1
Onchocerca gutturosa [11] = assay: Mean motility score for treated Onchocerca gutturosa involving LLCMK2 feeder cells at a concentration of 5*10e-5 M at 4.5 h; format: functional; outline: as §1
Brugia pahangi [12] = assay: anti-filarial Activity was measured against Brugia pahangi in jirds at 25 mg/kg/day(5 days) dose; format: functional
Outline: (§3)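 Jirds with established B. pahangi or A. viteae infections were given drug once daily for 5 days by subcutaneous injection, at the maximum tolerated dose and, where supply allowed, graded lower doses. Tolerance was first checked in noninfected jirds with a single 200 mg/kg oral or subcutaneous dose, watching 72 h for excessive weight loss or death. Macrofilarial suppression was the read-out.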

Onchocerca volvulus [13] = assay: Colorimetric quantification of male Onchocerca volvulus viability, expressed as % inhibition of formazan formation at 3.1*10e-6 M conc. by using tetrazolium Dye MTT assay; format: functional
Outline: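 Male O. volvulus dissected from human nodules within 24 h (kept in medium on ice), cultured without feeder cells in medium with 10% serum; drug from DMSO stock. MTT after 96 h: single worm, 0.5 mg/mL MTT, 30 min at 36.5 °C, formazan dissolved in DMSO 1 h at room temperature, absorbance 490 nm against DMSO blank.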

Onchocerca gutturosa [14] = assay: Mean motility score for treated Onchocerca gutturosa involving LLCMK2 feeder cells at a concentration of 3.05*10e-9 M at 72 h; format: functional; outline: as §1
Acanthocheilonema viteae = assay: anti-filarial Activity was measured against Acanthocheilonema viteae in jirds at 12.5 mg/kg/day(5 days) dose; format: functional; outline: as §3
Onchocerca volvulus [15] = assay: Mean motility score for treated Onchocerca volvulus excluding LLCMK2 feeder cells at a concentration of 3.1*10e-6 M at 72 h
Onchocerca gutturosa [16] = assay: Mean motility score for treated Onchocerca gutturosa involving LLCMK2 feeder cells at a concentration of 5*10e-5 M at 72 h; format: functional; outline: as §2
Onchocerca volvulus [17] = assay: Mean motility score for treated Onchocerca volvulus excluding LLCMK2 feeder cells at a concentration of 5*10e-5 M at 96 h
Brugia pahangi [18] = assay: anti-filarial Activity was measured against Brugia pahangi in jirds at 12.5 mg/kg/day(5 days) dose; format: functional; outline: as §3
Onchocerca gutturosa [19] = assay: Mean motility score for treated Onchocerca gutturosa involving LLCMK2 feeder cells at a concentration of 5*10e-5 M at 24 h; format: functional; outline: as §1
Onchocerca gutturosa [20] = assay: Mean motility score for treated Onchocerca gutturosa involving LLCMK2 feeder cells at a concentration of 5*10e-5 M at 48 h; format: functional; outline: as §2
Onchocerca volvulus [21] = assay: Mean motility score for treated Onchocerca volvulus excluding LLCMK2 feeder cells at a concentration of 3.1*10e-6 M at 48 h
Onchocerca gutturosa [22] = assay: Mean motility score for treated Onchocerca gutturosa involving LLCMK2 feeder cells at a concentration of 5*10e-5 M at 2 h; format: functional; outline: as §1
Onchocerca volvulus [23] = assay: Mean motility score for treated Onchocerca volvulus excluding LLCMK2 feeder cells at a concentration of 3.1*10e-6 M at 96 h
Onchocerca gutturosa [24] = assay: Mean motility score for treated Onchocerca gutturosa involving LLCMK2 feeder cells at a concentration of 5*10e-5 M at 0.5 h; format: functional; outline: as §1
Onchocerca gutturosa [25] = assay: Mean motility score for treated Onchocerca gutturosa involving LLCMK2 feeder cells at a concentration of 5*10e-5 M at 1.5 h; format: functional; outline: as §1
Onchocerca gutturosa [26] = assay: Mean motility score for treated Onchocerca gutturosa involving LLCMK2 feeder cells at a concentration of 5*10e-5 M at 4 h; format: functional; outline: as §1
Onchocerca gutturosa [27] = assay: Mean motility score for treated Onchocerca gutturosa involving LLCMK2 feeder cells at a concentration of 5*10e-5 M at 1 h; format: functional; outline: as §1
Onchocerca gutturosa [28] = assay: Mean motility score for treated Onchocerca gutturosa involving LLCMK2 feeder cells at a concentration of 3.05*10e-9 M at 4.5 h; format: functional; outline: as §1
Onchocerca volvulus [29] = assay: Mean motility score for treated Onchocerca volvulus excluding LLCMK2 feeder cells at a concentration of 5*10e-5 M at 2 h
Onchocerca gutturosa [30] = assay: Mean motility score for treated Onchocerca gutturosa involving LLCMK2 feeder cells at a concentration of 3.05*10e-9 M at 48 h; format: functional; outline: as §1
Onchocerca gutturosa [31] = assay: Mean motility score for treated Onchocerca gutturosa involving LLCMK2 feeder cells at a concentration of 5*10e-5 M at 3 h; format: functional; outline: as §1
Onchocerca gutturosa [32] = assay: Mean motility score for treated Onchocerca gutturosa involving LLCMK2 feeder cells at a concentration of 3.05*10e-9 M at 3.5 h; format: functional; outline: as §1

Row | Compound | Motility (Onchocerca gutturosa [1]) | Motility (Onchocerca volvulus [2]) | Motility (Onchocerca volvulus [3]) | Motility (Onchocerca volvulus [4]) | Motility (Onchocerca volvulus [5]) | Motility (Onchocerca gutturosa [6]) | Motility (Onchocerca volvulus [7]) | Motility (Onchocerca gutturosa [8]) | Motility (Onchocerca gutturosa [9]) | Motility (Onchocerca gutturosa [10]) | Motility (Onchocerca gutturosa [11]) | Suppression (Brugia pahangi [12]) [%] | Inhibition (Onchocerca volvulus [13]) [%] | Motility (Onchocerca gutturosa [14]) | Suppression (Acanthocheilonema viteae) [%] | Motility (Onchocerca volvulus [15]) | Motility (Onchocerca gutturosa [16]) | Motility (Onchocerca volvulus [17]) | Suppression (Brugia pahangi [18]) [%] | Motility (Onchocerca gutturosa [19]) | other results
1 | C/C(=N\NC(=S)N1CCCCCC1)c1ccccn1 | 5.5 | 1 | 8 | 1.6 | 3.4 | 9.3 | 6.6 | 7.8 | 0 | 8.8 | 1.8 | 84 | 39.6 | 6 | -16 | 1 | 0 | 0.3 | 100 | 0 | Motility (Onchocerca gutturosa [20]): 0; Motility (Onchocerca volvulus [21]): 0.6; Motility (Onchocerca gutturosa [22]): 4.8; Motility (Onchocerca volvulus [23]): 0; Motility (Onchocerca gutturosa [24]): 6; Motility (Onchocerca gutturosa [25]): 4.8; Motility (Onchocerca gutturosa [26]): 1.5; Motility (Onchocerca gutturosa [27]): 4.8; Motility (Onchocerca gutturosa [28]): 9.5; Motility (Onchocerca volvulus [29]): 8; Motility (Onchocerca gutturosa [30]): 6.8; Motility (Onchocerca gutturosa [31]): 2.2; Motility (Onchocerca gutturosa [32]): 8.3
2 | C/C(=N\NC(S)=Nc1ccccc1N)c1ccccn1 | 6.8 | 2.4 | 4.4 | 4.4 | 1.6 | 7.3 | 6 | 5.8 | 1.5 | 7.5 | 9.5 | 100 | 65.3 | 7.5 | 28 | 1.2 | 1.6 | 0.6 | 16 | 9.5 | Motility (Onchocerca gutturosa [20]): 8.3; Motility (Onchocerca volvulus [21]): 2; Motility (Onchocerca gutturosa [22]): 8.5; Motility (Onchocerca volvulus [23]): 0.4; Motility (Onchocerca gutturosa [24]): 10; Motility (Onchocerca gutturosa [25]): 9.5; Motility (Onchocerca gutturosa [26]): 9.5; Motility (Onchocerca gutturosa [27]): 10; Motility (Onchocerca gutturosa [28]): 7.5; Motility (Onchocerca volvulus [29]): 6; Motility (Onchocerca gutturosa [30]): 6.3; Motility (Onchocerca gutturosa [31]): 9.3; Motility (Onchocerca gutturosa [32]): 7.3
